Bioassay records as filed in PubChem BioAssay.
Compounds with a hit are over-represented: about 2.6% of the library has one in this group of screens.
OX1R antag-1 – antagonists of human orexin 1 receptor (OX1R). actives 1.8% (n = 330,000). inhibition, % at 6.6 µM. AID 485270, 2010. OX1R-expressing cells, FRET antagonist read-out; in the data active means inhibition mostly above about 38%, no sharp cut-off; inactive means mostly below about 40%;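 further: 0% = agonist challenge alone and 100% = reference antagonist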
Target sequence (O43613 whole entry, looked up): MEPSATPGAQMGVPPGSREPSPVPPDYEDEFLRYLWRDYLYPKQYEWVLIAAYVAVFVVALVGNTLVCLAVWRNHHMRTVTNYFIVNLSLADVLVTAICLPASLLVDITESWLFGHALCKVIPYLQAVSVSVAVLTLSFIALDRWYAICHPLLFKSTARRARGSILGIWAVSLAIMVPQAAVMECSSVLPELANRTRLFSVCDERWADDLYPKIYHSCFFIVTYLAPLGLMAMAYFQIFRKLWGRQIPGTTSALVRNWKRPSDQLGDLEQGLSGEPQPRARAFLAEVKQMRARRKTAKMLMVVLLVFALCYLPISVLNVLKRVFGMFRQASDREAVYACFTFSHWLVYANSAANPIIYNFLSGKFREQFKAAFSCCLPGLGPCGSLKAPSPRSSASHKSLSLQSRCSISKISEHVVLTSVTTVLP
OX1R antag-2 – OX1R (HCRTR1) antagonists, primary screen, fluorescence, CHO/OX1R cells, Fluo-8 calcium, orexin A; Orexin/Hypocretin receptor type 1 (Homo sapiens), O43613; Fluo-8 calcium fluorescence; inhibition, % at 5 µM; actives 0.43% (n = 330,000); AID 434989, 2010;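 active means inhibition above its plate's threshold, mean inhibition of all tested compounds on the plate plus 3 SD, cut at about 37% in these data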;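 further: 0% = orexin A challenge wells and 100% = SB-334867-A antagonist wells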
OXTR ag – human OXTR agonists, primary screen, fluorescence, CHO-OTR cells, Fluo-8 calcium; Oxytocin receptor (Homo sapiens), P30559; Fluo-8 calcium fluorescence; normalized: DMSO 0%, oxytocin 100%; actives 0.32% (n = 320,000); activation, % at 3 µM;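 active means activation above the mean of all tested compounds plus 3 SD, cutoff set per screening run, cut at about 20% in these data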;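 further: peak over basal fluorescence ratio from a 100 s FLIPR kinetic read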
OXTR potentiate – human OXTR potentiators, primary screen, fluorescence, CHO-OTR cells, Fluo-8 calcium | activation, % at 3 µM | actives 0.061% (n = 320,000) | Fluo-8 calcium fluorescence, potentiator mode; 0% = oxytocin EC15, 100% = EC100 | Oxytocin receptor (Homo sapiens), P30559;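 active means activation above that plate's cutoff, the mean activation of tested compounds plus 3 SD, cut at about 6.6% in these data, passing the limit was not always enough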;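 further: 100% uses oxytocin at 75 nM as the full agonist control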
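Assay system: CHO-OTR cells, human receptor / Also added: oxytocin at about EC15, sub-maximal agonist stimulus / Dosing: single dose, 3.0 µM nominal final compound concentration / Incubation: 6 min pre-incubation, 100 s read / Technique: Fluo-8 calcium dye fluorescence / Read-out: % activation vs EC15 and EC100 oxytocin / Benchmarks: EC15 oxytocin low, 75 nM oxytocin high / Replicates: singlicate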
CHO parental Ca – ATP-evoked calcium signal inhibitors, parental CHO, primary screen, counter-screen for OX1R antagonist project, cell-based, fluorescence, Fluo-8 calcium dye; actives 0.63% (n = 330,000); parental CHO-K1, ATP-induced calcium, Fluo-8 fluorescence; AID 463079, 2010; inhibition, % at 5.6 µM;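 active means inhibition above that plate's mean sample inhibition plus 3 SD, cut at about 26% in these data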;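 further: 0% = ATP-challenged DMSO wells and 100% = DMSO wells without ATP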
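Material – parental CHO cells · Reagent – ATP stimulus · Compound – single nominal dose of 5.6 µM per compound · Detection – Fluo-8 fluorescence · Read-out basis – percent inhibition of calcium signal · Controls – ATP-challenged DMSO wells low, unchallenged DMSO wells high · Repeats – no replicates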
V1aR counter – agonists of human V1a receptor, primary screen, counter-screen for OXTR agonist project, fluorescence, CHO-V1R cells; Vasopressin V1a receptor (Homo sapiens), P37288; Fluo-8 calcium fluorescence, agonist mode; 0% DMSO, 100% 3 nM vasopressin; activation, % at 3 µM; actives 0.25% (n = 320,000);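 active means activation above the mean activation of all tested compounds plus 3 SD, per screening run, cut at about 20% in these data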;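 further: signal is peak over basal fluorescence ratio across a 100 second FLIPR read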
Starred values were filed as active, the others as inactive; . = not tested or not shown.

SMILES	OX1R antag-1	OX1R antag-2	OXTR ag	OXTR potentiate	CHO parental Ca	V1aR counter
O=C(Nc1ccc(N2CCCCC2)cc1)c1ccc([N+](=O)[O-])o1	25	8	1	2	4	2
O=C1NC(=Nc2ccccc2)S/C1=C\c1cccn1-c1ccccc1	60*	17	-1	-12	-2	-1
CCOc1ccc(NC(=S)Nc2ccc3nsnc3c2)cc1	113*	-12	9	-14	-12	6
COc1ccccc1C(=O)NC(=O)COC(=O)c1cccc(C)c1O	5	-11	0	-18	-13	0
COc1ccc(CCN2CC(C(=O)Nc3nccs3)CC2=O)cc1OC (stereo not given)	1	2	2	-5	-15	1
O=c1oc2ccc3ccccc3c2cc1-c1nnc(-c2ccccc2)o1	74*	-2	1	-8	-5	0
CC(C)N(CCO)Cc1nc(C(c2ccccc2)c2ccccc2)no1	12	-36	-1	-2	-21	-1
CCC(C)[C@H](NC(=O)Nc1cccc(Br)c1)C(=O)OC (stereo not given in full)	14	-19	-2	-1	-16	0
COC(=O)c1cn(NC(=O)Cc2ccc(OC)c(OC)c2)c(=O)c2ccccc12	48*	-8	0	5	-13	0
COc1ccc(C(C(=O)NCC2CCCO2)N(C(=O)CNC(=O)c2cccs2)c2ccc(C)cc2)cc1OC (stereo not given)	17	-10	1	-7	4	1
O=C(NNc1ccc([N+](=O)[O-])cc1)c1ccco1	14	-7	1	-1	2	0
COc1ccc(C(=O)NNC(=S)NC(=O)c2ccc(F)cc2)cc1Br	4	48*	68*	-24	29	76*
COc1ccc([C@H]2CC(=O)C=C(c3ccc(CNC(=O)OC(C)(C)C)cc3)C2)cc1	8	39	9	-11	31	7
Cc1ccc(C)c(-n2c3nc(=O)n(C)c(=O)c-3cc3ccccc32)c1	63*	-24	-1	-11	-15	-2
COc1ccc(NC(=O)c2ccc3[nH]c(C)c(C)c3c2)c(OC)c1	50*	19	-1	-18	-7	0
Cc1ccc(NC(=O)CSc2ccc3c(c2)OCCO3)nc1	1	-28	-1	2	-22	0
CC1CCCN(C(=O)COC(=O)c2cc(Br)ccc2O)C1 (stereo not given)	5	-21	-2	-6	-11	0
O=C(CSc1nc2ccc(Cl)cc2[nH]1)c1c[nH]c2ccccc12	41*	-4	1	-30	-9	3
CCOc1ccccc1N(CC(=O)Nc1c(C)n(C)n(-c2ccccc2)c1=O)S(=O)(=O)c1ccccc1	57*	-2	-1	-14	-9	0
Cc1csc(NC(=O)c2ccc(C(=O)Nc3nc(C)cs3)cc2)n1	-4	-13	3	-3	-5	4
O=C(CN1C(=O)C2C3C=CC(C3)C2C1=O)OCC(=O)c1ccc([N+](=O)[O-])cc1 (stereo not given)	58*	-16	2	-13	2	2
Cc1cc2cc(CCNC(=O)C(=O)c3c[nH]c4ccccc34)c(=O)[nH]c2cc1C	65*	2	2	-12	-20	1
CC(=O)Nc1cccc(-c2cnc(N)c(C(=O)c3cccnc3)n2)c1	24	-30	1	-1	4	0
CCCOc1ccc(C(=O)N2CCCc3ccccc32)cc1	11	-3	-2	-10	-3	-1
Cn1c(N)c(C(=O)c2ccc(Cl)cc2)c(=O)n(C)c1=O	4	-3	1	4	-7	0
SMILES	OX1R antag-1	OX1R antag-2	OXTR ag	OXTR potentiate	CHO parental Ca	V1aR counter
CC(C)(C)OC(=O)N1C[C@H](O)C[C@H]1C(=O)OCC(=O)c1ccc([N+](=O)[O-])cc1	37*	-5	1	-4	-4	1
O=C(Nc1ccc2cccnc2c1)c1ccc(Br)cc1	30*	2	-2	-20	-13	1
Cc1ccc(CNS(=O)(=O)c2cn(C)c(=O)n(C)c2=O)cc1	9	-12	-1	-3	-8	0
Cc1cc(C)c(C#N)c(SCC(=O)c2cc(C)n(CCc3ccccc3)c2C)n1	28	-4	1	-1	46*	1
Cc1sc2ncnc(N3CCCCC3)c2c1C	8	-17	-1	-6	1	1
O=C(OCn1ncc(Cl)c(Cl)c1=O)c1cccc(C(F)(F)F)c1	6	52*	-1	1	81*	1
O=S(=O)(Nc1cccnc1)c1cccc(C(F)(F)F)c1	17	8	1	-6	-7	1
CCOc1ccc(NC(=NCc2ccc3c(c2)OCO3)SC2CC(=O)N(c3ccc(C(=O)O)cc3)C2=O)cc1 (stereo not given)	27	51*	1	-3	38*	1
CCOC(=O)C1(CC)Oc2ccccc2C(c2ccc(OC)cc2)=C1C(=O)OC (stereo not given)	19	-8	.	.	-37	.
O=C(N/N=C/c1ccc([N+](=O)[O-])o1)c1ccncc1	55*	9	1	0	-16	1
O=C(CCN1C(=O)c2ccc([N+](=O)[O-])cc2C1=O)Nc1ccc(O)cc1C(=O)O	56*	-14	1	-25	-6	1
COc1ccc(CNCc2ccco2)cc1OCc1ccccc1	14	-17	3	2	-16	1
COc1cc(/C=N/NC(=O)C(=O)/C=C2\NC3(CCCC3)Cc3ccccc32)ccc1O	61*	2	-2	-2	-19	0
CC(=O)N1CCOc2cc(S(=O)(=O)N3CCN(c4ccccc4)CC3)c(Cl)cc21	6	-8	3	-7	6	3
Nc1[nH]c(=O)nc(Nc2ccccc2)c1N=O	55*	-17	-2	4	2	1
CC(NC(=O)CCNC(=O)c1ccco1)c1ccccc1 (stereo not given)	7	-3	1	5	3	1
Cc1cc(SCC(=O)N2CCC(c3noc4ccc(F)cc34)CC2)nc2ccccc12	49*	-27	0	1	-11	-1
COc1ccccc1N=C1NC(=O)/C(=C/c2ccc(N(C)C)cc2)S1	24	21	25*	-22	11	24*
